Assay results reported in PMC6972567 (Journal of Clinical Pharmacology, 2019).

Assays:
[1] = Plasma pharmacokinetics of the CYP probe substrates and metabolites; assay type: in vivo, human; details: for AUC(0-inf): AUCinf; for AUC(0-t): AUCt; for half-life / t1/2: harmonic mean ± pseudo-SD
CYP2C19 = assay type: in vivo, human; details: probe with upadacitinib 30 mg once daily relative to probe alone, all subjects
CYP1A2 = molecular target: T1, CYP1A2 (Homo sapiens, UniProt P05177); assay type: in vivo; details: probe with upadacitinib 30 mg once daily relative to probe alone, all subjects
T1 sequence (P05177 1-516): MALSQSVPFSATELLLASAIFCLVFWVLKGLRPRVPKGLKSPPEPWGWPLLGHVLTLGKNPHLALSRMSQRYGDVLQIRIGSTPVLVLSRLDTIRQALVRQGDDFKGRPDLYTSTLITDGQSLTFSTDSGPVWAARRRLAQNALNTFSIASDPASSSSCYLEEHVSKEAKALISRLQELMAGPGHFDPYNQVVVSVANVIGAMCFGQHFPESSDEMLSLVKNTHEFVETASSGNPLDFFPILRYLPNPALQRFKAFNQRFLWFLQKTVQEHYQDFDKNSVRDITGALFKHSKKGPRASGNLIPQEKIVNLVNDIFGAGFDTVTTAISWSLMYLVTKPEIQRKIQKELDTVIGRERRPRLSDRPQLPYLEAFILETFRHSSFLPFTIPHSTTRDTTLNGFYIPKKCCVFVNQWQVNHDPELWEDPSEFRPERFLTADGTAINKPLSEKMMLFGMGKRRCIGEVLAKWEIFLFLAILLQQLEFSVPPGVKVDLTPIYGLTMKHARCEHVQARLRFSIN
Summary of the method: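 Twenty subjects received single oral doses on two occasions: a caffeine 200 mg tablet with the other cocktail probes, after a 10-hour minimum fast and 4 hours before lunch. This was given first alone, then after a 5-day washout on day 12 of test compound 30 mg once daily (days 1‐15). Heparinised plasma was sampled predose through 24 h and at 36 h, with validated assay.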

[2] = cited from earlier work
CYP3A [3] = assay type: in vivo, human
CYP3A [4] = details: cited from earlier work
[5] = Safety assessments in the cocktail study; assay type: in vivo, human
CYP2D6 = assay type: in vivo, human; details: probe with upadacitinib 30 mg once daily relative to probe alone, all subjects
[6] = Period 1, CYP probes alone, n = 20, mean ± SD
[7] = Period 2, CYP probes + upadacitinib 30 mg once daily, median (range)
[8] = Period 2, CYP probes + upadacitinib 30 mg once daily, n = 20, mean ± SD
[9] = human, plasma, oral, Period 1, CYP probes alone, n = 20, mean ± SD
[10] = human, plasma, oral, Period 2, CYP probes + upadacitinib 30 mg once daily, n = 20, mean ± SD
[11] = human, plasma, oral, t1/2, Period 2, CYP probes + upadacitinib 30 mg once daily
[12] = Period 1, CYP probes alone, median (range)
[13] = Period 2, CYP probes + upadacitinib 30 mg once daily
[14] = multiple doses of upadacitinib 30 mg once daily
[15] = probe with upadacitinib 30 mg once daily relative to probe alone, all subjects

Row | SMILES | CL/F [1, 6] [L/h] | Tmax [1, 7] | CL/F [1, 8] [L/h] | Tmax ([1]; human, plasma, oral) [h] | AUC(0-inf) [1, 10] [ng·h/mL] | AUC(0-t) [1, 9] [ng·h/mL] | AUC(0-t) [1, 10] [ng·h/mL] | Cmax ([1]; human, plasma, po) [ng/mL] | t1/2 ([1]; Period 1, CYP probes alone) [h] | Tmax [1, 12] | t1/2 [1, 13] [h] | further results
1 | COc1ccc2[nH]c([S+]([O-])Cc3ncc(C)c(OC)c3C)nc2c1 (centres unmarked) [Omeprazole, omeprazole] | 26.5 ± 20.5 | 3.0 (2.0‐6.0) h | 34.9 ± 24.7 | 3 | 2080 ± 1860 | 2520 ± 2750 | 2000 ± 1820 | – | – | – | – | AUC(0-inf) [1, 9]: 2890 ± 2870 ng·h/mL; half-life [1, 11]: 1.14 ± 0.386 h; AUCinf Central Value Ratio (90%CI) (CYP2C19): 0.82 (0.72‐0.94); AUCt Central Value Ratio (90%CI) (CYP2C19): 0.87 (0.77‐0.99); Cmax Central Value Ratio (90%CI) (CYP2C19): 0.87 (0.72‐1.05)
2 | Cn1c(=O)c2c(ncn2C)n(C)c1=O [Caffeine, caffeine] | 6.53 ± 2.99 | 2.0 (1.0‐4.0) h | 5.31 ± 2.26 | 2 | – | – | – | 4190 ± 826 | – | – | – | half-life ([1]; human, plasma, oral, t1/2, Period 1, CYP probes alone): 4.52 ± 1.5 h; half-life [1, 11]: 5.28 ± 1.5 h; AUCinf Central Value Ratio (90%CI) (CYP1A2): 1.22 (1.15‐1.29); AUCt Central Value Ratio (90%CI) (CYP1A2): 1.21 (1.15‐1.28); Cmax Central Value Ratio (90%CI) (CYP1A2): 1.13 (1.05‐1.22)
3 | CC[C@@H]1CN(C(=O)NCC(F)(F)F)C[C@@H]1c1cnc2cnc3[nH]ccc3n12 [Upadacitinib] | – | – | – | – | – | – | – | – | – | – | – | administered dose recovered as unchanged upadacitinib in feces and urine [2]: more than 60%; metabolizing enzymes [2]: metabolized by cytochrome P450 (CYP) 3A and, to a lesser extent, by CYP2D6; accumulation in plasma ([2]; multiple once-daily dosing of the extended-release formulation): no accumulation; effect of upadacitinib on CYP3A activity / probe exposure in vivo (in words) (CYP3A [3]; upadacitinib 30 mg once daily, midazolam probe): limited effect; sensitivity as CYP3A substrate (CYP3A [4]; concluded from ketoconazole and rifampin interaction): not a sensitive substrate for CYP3A; increase in upadacitinib AUC (CYP3A [4]; with ketoconazole, a strong CYP3A inhibitor): 75%; tolerability ([5]; CYP probe substrates alone or after multiple doses of upadacitinib 30 mg once daily, healthy subjects): well tolerated; adverse event assessed as possibly related to upadacitinib ([5]; one subject): mild oropharyngeal pain
4 | COc1ccc2nc([S+]([O-])Cc3ncc(CO)c(OC)c3C)[nH]c2c1 (centres unmarked) [5‐Hydroxy omeprazole, 5‐hydroxy‐omeprazole] | – | 3.0 (2.0‐6.0) h | – | – | – | – | – | – | 1.36 ± 0.293 | 3.0 (2.0‐6.0) h | 1.37 ± 0.319 | AUCinf [1, 6]: 1290 ± 364 ng·h/mL; AUCt [1, 6]: 1270 ± 359 ng·h/mL; Cmax ([1]; Period 1, CYP probes alone, single oral dose, plasma, healthy subjects n = 20, mean ± SD): 435 ± 155 ng/mL; AUCinf [1, 8]: 1180 ± 302 ng·h/mL; AUCt [1, 8]: 1160 ± 292 ng·h/mL; Cmax ([1]; Period 2, CYP probes + upadacitinib 30 mg once daily, plasma, n = 20, mean ± SD): 389 ± 116 ng/mL; AUCinf Central Value Ratio (90%CI) (CYP2C19): 0.92 (0.86‐0.99); AUCt Central Value Ratio (90%CI) (CYP2C19): 0.92 (0.85‐0.99)
5 | Cc1ncc2n1-c1ccc(Cl)cc1C(c1ccccc1F)=NC2 [Midazolam, midazolam] | 68.1 ± 29.2 | – | 90.2 ± 32.7 | – | 64.6 ± 30.9 | 87.5 ± 44.5 | 63.2 ± 29.6 | 32.6 ± 14.1 | 4.65 ± 2.51 | 0.5 (0.5‐1.0) h | 4.08 ± 2.33 | decrease in AUCinf (CYP3A [3]; [14]): 26%; decrease in Cmax (CYP3A [3]; [14]): 26%; AUCinf Central Value Ratio (90%CI) (CYP3A [3]; [15]): 0.74 (0.68‐0.80); AUCt Central Value Ratio (90%CI) (CYP3A [3]; [15]): 0.74 (0.68‐0.80); Cmax Central Value Ratio (90%CI) (CYP3A [3]; [15]): 0.74 (0.68‐0.80); decrease in exposure (CYP3A [3]; upadacitinib 30 mg once daily): 26%
6 | CC(=O)C[C@@H](c1ccccc1)c1c(O)c2ccccc2oc1=O [S‐warfarin] | – | 2.0 (0.5‐3.0) h | – | – | – | – | – | – | – | 2.0 (0.5‐4.0) h | – | concentrations at the start of period 2 ([1]; carryover after 5-day washout): < 5 % of S‐warfarin Cmax
7 | COc1ccc2c(c1)[C@]13CCCC[C@@H]1[C@H](C2)N(C)CC3 [Dextromethorphan, dextromethorphan] | 4120 ± 5580 | 3.5 (2.0‐6.0) h | 3390 ± 4560 | 3.5 | 328 ± 552 | 250 ± 397 | 225 ± 347 | 7.77 ± 10.1 | 6.82 ± 4.68 | – | 7.26 ± 5.08 | AUC(0-inf) [1, 9]: 403 ± 706 ng·h/mL; AUCinf Central Value Ratio (90%CI) (CYP2D6): 1.07 (0.95‐1.22); AUCt Central Value Ratio (90%CI) (CYP2D6): 1.10 (0.97‐1.25); Cmax Central Value Ratio (90%CI) (CYP2D6): 1.09 (0.98‐1.21)
